The test system of experiment [1] is Mus musculus. Put plainly: In vivo antimalarial activity against Plasmodium berghei. Activity expressed as ED50. In kind it is functional. The method in brief:
(§1)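 Mice infected with drug-sensitive N strain of P. berghei; compound given subcutaneously as a single daily dose for 4 days. ED50 and ED90 reported in mg/kg.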

The test system of experiment [2] is Mus musculus. The experiment is described as follows: In vivo antimalarial activity against Plasmodium berghei. Activity expressed as ED90. The experiment is classed as functional. Summed up: as §1
Experiment [3] has as its system Plasmodium falciparum. Put plainly: In vitro antimalarial activity against Plasmodium falciparum W-2. The experiment is classed as functional, organism-based.
For experiment [4], the system named is Plasmodium falciparum. Put plainly: In vitro antimalarial activity against Plasmodium falciparum D6. In kind it is functional, organism-based.

≈ marks a conversion by molar mass, not a printed value.

Take `CO[C@H]1O[C@@]2(C)CC[C@H]3CCC[C@@H](CCOCc4ccc(F)cc4)[C@]31OO2`: it took a dose of 7.6 mg/kg to reach the 50% effect level in experiment [1] (ED50). This molecule displayed an ED90 in experiment [2] of 13.5 mg/kg. For the same molecule, the IC50 amounted to 4.5 ng/mL (≈ 0.0118 µM) in experiment [3] and 3 ng/mL (≈ 0.00789 µM) in experiment [4].
Molecule `C[C@H]1[C@H](OC(=O)CCC(=O)[O-])O[C@@H]2O[C@@]3(C)CC[C@H]4[C@H](C)CC[C@@H]1[C@@]24OO3.[Na+]` [SODIUM ARESUNATE] gave an ED50 in experiment [1] of 1.5 mg/kg. Besides, the ED90 in experiment [2] stood at 4.9 mg/kg.
On to `CO[C@H]1O[C@@]2(C)CC[C@H]3CCC[C@@H](CCOCc4ccncc4)[C@]31OO2`, for which the IC50 is 7.5 ng/mL (≈ 0.0206 µM) in experiment [3] and 10 ng/mL (≈ 0.0275 µM) in experiment [4].
On to `CO[C@H]1O[C@@]2(C)CC[C@H]3CCC[C@@H](CCOCc4ccccc4)[C@]31OO2`, for which the half-inhibitory concentration (IC50) was determined as 3 ng/mL (≈ 0.00828 µM) in experiment [3] and 8 ng/mL (≈ 0.0221 µM) in experiment [4].
Take `CO[C@H]1O[C@@]2(C)CC[C@H]3CCC[C@@H](CCOCc4cc[n+](C)cc4)[C@]31OO2.[I-]`: 85 ng/mL corresponded to half-maximal inhibition in experiment [3] (IC50).
`CO[C@H]1O[C@@]2(C)CC[C@H]3CCC[C@@H](CCOCc4ccc(-c5ccccc5)cc4)[C@]31OO2`: the IC50 in experiment [3] and in experiment [4] was 6 ng/mL (≈ 0.0137 µM) throughout.
In the case of `CO[C@H]1O[C@@]2(C)CC[C@H]3CCC[C@@H](CCOCc4ccccn4)[C@]31OO2`, the IC50 in experiment [3] is 7 ng/mL (≈ 0.0193 µM); in experiment [4], 18 ng/mL (≈ 0.0495 µM).
